Data as given in ChEMBL document CHEMBL1129484, “Selectively cytotoxic diterpenes from Euphorbia poisonii” (J Med Chem, 1996).
In brackets after ≈: the same amount, converted by molar mass.

Test system: A549
Test: Cytotoxicity on lung carcinoma (A-549) cell line
Assay type: functional
Conditions: Homo sapiens, read-out: ED50 (the source's name)
Summary of the method: (§1)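 Human solid tumour cell line panel tested at the Purdue Cancer Center with a 7-day MTT viability assay under standard protocols. Cell lines were A-549 lung, MCF-7 breast, HT-29 colon, A-498 kidney, PC-3 prostate and PACA-2 pancreatic. Adriamycin served as positive control.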

Going from `C=C(C)[C@]12C[C@@H](C)[C@@]34OC(Cc5ccccc5)(O[C@@H]1[C@@H]3C=C(COC(=O)Cc1ccc(O)c(OC)c1)C[C@]1(O)C(=O)C(C)=CC41)O2` (some centres undefined) to `C=C(C)[C@]12C[C@@H](C)[C@@]34OC(Cc5ccccc5)(O[C@@H]1C3C=C(CO)C[C@]1(O)C(=O)C(C)=CC41)O2` (some centres undefined), the EC50 rises from 1.12 µg/mL (≈ 1.78 µM) to 5.41 µg/mL (≈ 11.6 µM) (4.8-fold).

`CC(=O)OCC1=C[C@H]2[C@@H]3C(C)(C)[C@]3(OC(=O)Cc3ccccc3)C[C@@H](C)[C@]2(O)C2C=C(C)C(=O)[C@@]2(O)C1` (some centres undefined) and `C/C=C(/C)C(=O)O[C@@]12C[C@@H](C)[C@]3(O)C4C=C(C)C(=O)[C@@]4(O)CC(COC(C)=O)=C[C@H]3[C@@H]1C2(C)C` (some centres undefined) are within 1.5-fold of each other in EC50: 26.1 µg/mL (≈ 51.2 µM) for the first, 18.9 µg/mL (≈ 40 µM) for the second.

Going from `C/C=C(/C)C(=O)O[C@@]12C[C@@H](C)[C@]3(O)C4C=C(C)C(=O)[C@@]4(O)CC(CO)=C[C@H]3[C@@H]1C2(C)C` (some centres undefined) to `CC1=CC2[C@@]3(O)[C@H](C)C[C@]4(OC(=O)CCCCCCC[C@H]5C[C@@H]5C)[C@H]([C@@H]3C(C)=C(CO)C[C@]2(O)C1=O)C4(C)C` (some centres undefined), the EC50 falls from 11.6 µg/mL (≈ 26.9 µM) to 2.85 µg/mL (≈ 5.25 µM) (4.1-fold).

Test system: A498
Test: Cytotoxicity on kidney carcinoma (A-498) cell line
Assay type: functional
Conditions: Homo sapiens, read-out: ED50 (the source's name)
Summary of the method: as §1

Going from `C=C(C)[C@]12C[C@@H](C)[C@@]34OC(Cc5ccccc5)(O[C@@H]1[C@@H]3C=C(COC(=O)Cc1ccc(O)c(OC)c1)C[C@]1(O)C(=O)C(C)=CC41)O2` (some centres undefined) to `C=C(C)[C@]12C[C@@H](C)[C@@]34OC(Cc5ccccc5)(O[C@@H]1C3C=C(CO)C[C@]1(O)C(=O)C(C)=CC41)O2` (some centres undefined), the EC50 rises from 1.08 µg/mL (≈ 1.72 µM) to 1.97 µg/mL (≈ 4.24 µM) (1.8-fold).

`CC(=O)OCC1=C[C@H]2[C@@H]3C(C)(C)[C@]3(OC(=O)Cc3ccccc3)C[C@@H](C)[C@]2(O)C2C=C(C)C(=O)[C@@]2(O)C1` (some centres undefined) and `C/C=C(/C)C(=O)O[C@@]12C[C@@H](C)[C@]3(O)C4C=C(C)C(=O)[C@@]4(O)CC(COC(C)=O)=C[C@H]3[C@@H]1C2(C)C` (some centres undefined) are within 1.5-fold of each other in EC50: 1.59 µg/mL (≈ 3.13 µM) for the first, 2.18 µg/mL (≈ 4.61 µM) for the second.

First: C/C=C(/C)C(=O)O[C@@]12C[C@@H](C)[C@]3(O)C4C=C(C)C(=O)[C@@]4(O)CC(CO)=C[C@H]3[C@@H]1C2(C)C (some centres undefined)
Second: COc1cccc2c1C(=O)c1c(O)c3c(c(O)c1C2=O)C[C@@](O)(C(=O)CO)C[C@@H]3O[C@H]1C[C@H](N)[C@H](O)[C@H](C)O1 [DOXORUBICIN]
The EC50 of the first is 25-fold higher: 46 µg/mL (≈ 107 µM) for the first, 1.87 µg/mL (≈ 3.44 µM) for the second.

Test system: not listed separately
Test: Lethal concentration against Brine Shrimp
Assay type: organism-based
Conditions: artemia, in vivo
Summary of the method: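 Brine shrimp lethality test run by a standard protocol on partitioned fractions, pooled chromatographic fractions and isolated compounds. LC50 values were determined and expressed in µg/mL.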

Compared with `C=C(C)[C@]12C[C@@H](C)[C@@]34OC(Cc5ccccc5)(O[C@@H]1[C@@H]3C=C(COC(=O)Cc1ccc(O)c(OC)c1)C[C@]1(O)C(=O)C(C)=CC41)O2` (some centres undefined), `CC(=O)OCC1=C[C@H]2[C@@H]3C(C)(C)[C@]3(OC(=O)Cc3ccccc3)C[C@@H](C)[C@]2(O)C2C=C(C)C(=O)[C@@]2(O)C1` (some centres undefined) is 23-fold lower in LC50: 281 µg/mL (≈ 447 µM) for the first, 12 µg/mL (≈ 23.7 µM) for the second.

First: C/C=C(/C)C(=O)O[C@@]12C[C@@H](C)[C@]3(O)C4C=C(C)C(=O)[C@@]4(O)CC(CO)=C[C@H]3[C@@H]1C2(C)C (some centres undefined)
Second: C/C=C(/C)C(=O)O[C@@]12C[C@@H](C)[C@]3(O)C4C=C(C)C(=O)[C@@]4(O)CC(COC(C)=O)=C[C@H]3[C@@H]1C2(C)C (some centres undefined)
The LC50 of the first is 1.7-fold lower: 115 µg/mL (≈ 266 µM) for the first, 191 µg/mL (≈ 404 µM) for the second.

Test system: HT-29
Test: Cytotoxicity on adenocarcinoma (HT-29 colon) cell line
Assay type: functional
Conditions: Homo sapiens, read-out: ED50 (the source's name)
Summary of the method: as §1

Compared with `C=C(C)[C@]12C[C@@H](C)[C@@]34OC(Cc5ccccc5)(O[C@@H]1[C@@H]3C=C(COC(=O)Cc1ccc(O)c(OC)c1)C[C@]1(O)C(=O)C(C)=CC41)O2` (some centres undefined), `C=C(C)[C@]12C[C@@H](C)[C@@]34OC(Cc5ccccc5)(O[C@@H]1C3C=C(CO)C[C@]1(O)C(=O)C(C)=CC41)O2` (some centres undefined) is 2.5-fold higher in EC50: 3 µg/mL (≈ 4.77 µM) for the first, 7.41 µg/mL (≈ 16 µM) for the second.

`CC(=O)OCC1=C[C@H]2[C@@H]3C(C)(C)[C@]3(OC(=O)Cc3ccccc3)C[C@@H](C)[C@]2(O)C2C=C(C)C(=O)[C@@]2(O)C1` (some centres undefined) and `C/C=C(/C)C(=O)O[C@@]12C[C@@H](C)[C@]3(O)C4C=C(C)C(=O)[C@@]4(O)CC(COC(C)=O)=C[C@H]3[C@@H]1C2(C)C` (some centres undefined) are within 1.5-fold of each other in EC50: 29.5 µg/mL (≈ 57.9 µM) for the first, 30.8 µg/mL (≈ 65.1 µM) for the second.

Work on `C/C=C(/C)C(=O)O[C@@]12C[C@@H](C)[C@]3(O)C4C=C(C)C(=O)[C@@]4(O)CC(CO)=C[C@H]3[C@@H]1C2(C)C` (some centres undefined) yielded an EC50 of 26.5 µg/mL (≈ 61.6 µM).

Test system: MCF7
Test: Cytotoxicity on breast carcinoma (MCF-7) cell line
Assay type: functional
Conditions: Homo sapiens, read-out: ED50 (the source's name)
Summary of the method: as §1

Going from `C=C(C)[C@]12C[C@@H](C)[C@@]34OC(Cc5ccccc5)(O[C@@H]1[C@@H]3C=C(COC(=O)Cc1ccc(O)c(OC)c1)C[C@]1(O)C(=O)C(C)=CC41)O2` (some centres undefined) to `C=C(C)[C@]12C[C@@H](C)[C@@]34OC(Cc5ccccc5)(O[C@@H]1C3C=C(CO)C[C@]1(O)C(=O)C(C)=CC41)O2` (some centres undefined), the EC50 rises from 4.29 µg/mL (≈ 6.82 µM) to 30.9 µg/mL (≈ 66.5 µM) (7.2-fold).

`CC(=O)OCC1=C[C@H]2[C@@H]3C(C)(C)[C@]3(OC(=O)Cc3ccccc3)C[C@@H](C)[C@]2(O)C2C=C(C)C(=O)[C@@]2(O)C1` (some centres undefined) and `C/C=C(/C)C(=O)O[C@@]12C[C@@H](C)[C@]3(O)C4C=C(C)C(=O)[C@@]4(O)CC(COC(C)=O)=C[C@H]3[C@@H]1C2(C)C` (some centres undefined) are within 1.5-fold of each other in EC50: 41.3 µg/mL (≈ 81.1 µM) for the first, 41.8 µg/mL (≈ 88.4 µM) for the second.

With `C/C=C(/C)C(=O)O[C@@]12C[C@@H](C)[C@]3(O)C4C=C(C)C(=O)[C@@]4(O)CC(CO)=C[C@H]3[C@@H]1C2(C)C` (some centres undefined) the EC50 was 69.9 µg/mL (≈ 162 µM).

Test system: MIA PaCa-2
Test: Cytotoxicity on pancreatic carcinoma (PACA-2) cell line
Assay type: functional
Conditions: Homo sapiens, read-out: ED50 (the source's name)
Summary of the method: as §1

`C=C(C)[C@]12C[C@@H](C)[C@@]34OC(Cc5ccccc5)(O[C@@H]1[C@@H]3C=C(COC(=O)Cc1ccc(O)c(OC)c1)C[C@]1(O)C(=O)C(C)=CC41)O2` (some centres undefined) and `C=C(C)[C@]12C[C@@H](C)[C@@]34OC(Cc5ccccc5)(O[C@@H]1C3C=C(CO)C[C@]1(O)C(=O)C(C)=CC41)O2` (some centres undefined) are within 1.5-fold of each other in EC50: 2.44 µg/mL (≈ 3.88 µM) for the first, 3.55 µg/mL (≈ 7.64 µM) for the second.

`CC(=O)OCC1=C[C@H]2[C@@H]3C(C)(C)[C@]3(OC(=O)Cc3ccccc3)C[C@@H](C)[C@]2(O)C2C=C(C)C(=O)[C@@]2(O)C1` (some centres undefined) and `C/C=C(/C)C(=O)O[C@@]12C[C@@H](C)[C@]3(O)C4C=C(C)C(=O)[C@@]4(O)CC(COC(C)=O)=C[C@H]3[C@@H]1C2(C)C` (some centres undefined) are within 1.5-fold of each other in EC50: 26.9 µg/mL (≈ 52.9 µM) for the first, 30.3 µg/mL (≈ 64.2 µM) for the second.

Going from `C/C=C(/C)C(=O)O[C@@]12C[C@@H](C)[C@]3(O)C4C=C(C)C(=O)[C@@]4(O)CC(CO)=C[C@H]3[C@@H]1C2(C)C` (some centres undefined) to `CC1=CC2[C@@]3(O)[C@H](C)C[C@]4(OC(=O)CCCCCCC[C@H]5C[C@@H]5C)[C@H]([C@@H]3C(C)=C(CO)C[C@]2(O)C1=O)C4(C)C` (some centres undefined), the EC50 falls from 37.2 µg/mL (≈ 86.5 µM) to 1.92 µg/mL (≈ 3.54 µM) (19-fold).

Molecule `COc1cccc2c1C(=O)c1c(O)c3c(c(O)c1C2=O)C[C@@](O)(C(=O)CO)C[C@@H]3O[C@H]1C[C@H](N)[C@H](O)[C@H](C)O1` [DOXORUBICIN] has an EC50 of 1.63 µg/mL (≈ 3 µM).

Test system: PC-3
Test: Cytotoxicity on prostate adenocarcinoma (PC-3) cell line
Assay type: functional
Conditions: Homo sapiens, read-out: ED50 (the source's name)
Summary of the method: as §1

Going from `C=C(C)[C@]12C[C@@H](C)[C@@]34OC(Cc5ccccc5)(O[C@@H]1[C@@H]3C=C(COC(=O)Cc1ccc(O)c(OC)c1)C[C@]1(O)C(=O)C(C)=CC41)O2` (some centres undefined) to `C=C(C)[C@]12C[C@@H](C)[C@@]34OC(Cc5ccccc5)(O[C@@H]1C3C=C(CO)C[C@]1(O)C(=O)C(C)=CC41)O2` (some centres undefined), the EC50 rises from 2.9 µg/mL (≈ 4.61 µM) to 4.56 µg/mL (≈ 9.82 µM) (1.6-fold).

`CC(=O)OCC1=C[C@H]2[C@@H]3C(C)(C)[C@]3(OC(=O)Cc3ccccc3)C[C@@H](C)[C@]2(O)C2C=C(C)C(=O)[C@@]2(O)C1` (some centres undefined) and `C/C=C(/C)C(=O)O[C@@]12C[C@@H](C)[C@]3(O)C4C=C(C)C(=O)[C@@]4(O)CC(COC(C)=O)=C[C@H]3[C@@H]1C2(C)C` (some centres undefined) are within 1.5-fold of each other in EC50: 35.1 µg/mL (≈ 69 µM) for the first, 27.7 µg/mL (≈ 58.6 µM) for the second.

First: C/C=C(/C)C(=O)O[C@@]12C[C@@H](C)[C@]3(O)C4C=C(C)C(=O)[C@@]4(O)CC(CO)=C[C@H]3[C@@H]1C2(C)C (some centres undefined)
Second: CC1=CC2[C@@]3(O)[C@H](C)C[C@]4(OC(=O)CCCCCCC[C@H]5C[C@@H]5C)[C@H]([C@@H]3C(C)=C(CO)C[C@]2(O)C1=O)C4(C)C (some centres undefined)
The EC50 of the first is 7.3-fold higher: 17.9 µg/mL (≈ 41.6 µM) for the first, 2.44 µg/mL (≈ 4.5 µM) for the second.
